In ChEMBL document CHEMBL3864132, “Free fatty acid receptor 1 (GPR40) agonists containing spirocyclic periphery inspired by LY2881835” (Bioorg Med Chem, 2016):

Tests used:
[1] = target: T1, Free fatty acid receptor 3 (Homo sapiens, UniProt O14843); test: Agonist activity at human FFA3 receptor expressed in CHO cells assessed as induction of Ca2+ flux by fluo-8 dye based FLIPR assay; assay type: functional, cell-based
T1 sequence (O14843 whole entry): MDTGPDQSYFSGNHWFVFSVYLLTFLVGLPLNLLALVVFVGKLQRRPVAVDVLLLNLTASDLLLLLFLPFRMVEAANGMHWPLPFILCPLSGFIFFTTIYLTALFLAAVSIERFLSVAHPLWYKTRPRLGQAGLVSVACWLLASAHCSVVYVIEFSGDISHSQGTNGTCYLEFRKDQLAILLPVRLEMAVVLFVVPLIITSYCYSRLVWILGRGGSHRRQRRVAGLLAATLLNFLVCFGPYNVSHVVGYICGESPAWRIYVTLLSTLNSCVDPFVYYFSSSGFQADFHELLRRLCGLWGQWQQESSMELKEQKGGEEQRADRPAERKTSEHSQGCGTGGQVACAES
Procedure, shortened: (§1)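 CHO lines stably expressing the respective receptor (GPR43, GPR41 or GPR120) used for specificity screening. Cells loaded 1 h with Fluo-8 calcium dye and read by FLIPR; maximum fluorescence change over baseline taken as agonist response.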

[2] = target: T2, Free fatty acid receptor 4 (Homo sapiens, UniProt Q5NUL3); test: Agonist activity at human FFA4 receptor expressed in CHO cells assessed as induction of Ca2+ flux by fluo-8 dye based FLIPR assay; assay type: functional, cell-based; procedure, shortened: as §1
T2 sequence (Q5NUL3 whole entry): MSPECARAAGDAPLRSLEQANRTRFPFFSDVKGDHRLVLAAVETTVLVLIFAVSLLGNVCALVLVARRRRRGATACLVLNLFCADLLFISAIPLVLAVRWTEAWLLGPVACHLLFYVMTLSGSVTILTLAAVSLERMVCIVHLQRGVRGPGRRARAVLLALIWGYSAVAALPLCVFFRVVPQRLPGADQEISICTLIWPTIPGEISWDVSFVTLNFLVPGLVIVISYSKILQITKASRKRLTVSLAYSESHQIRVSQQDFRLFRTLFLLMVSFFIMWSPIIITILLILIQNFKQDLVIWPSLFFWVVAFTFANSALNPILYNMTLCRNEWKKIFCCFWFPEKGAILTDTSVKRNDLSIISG

[3] = Apparent permeability from apical to basolateral side in human Caco2 cells at 10 uM by HPLC-MS analysis; assay type: ADME, cell-based; conditions: Caco-2
Procedure, shortened: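 Apical-to-basolateral transport across Caco-2 monolayers, integrity checked by TEER in every well. Compound at 10 μM, acceptor concentrations by HPLC-MS. Papp = (VA/(area × time)) × ([drug]acc/[drug]initial,donor), insert area 0.31 cm², in 10^-6 cm/s. Mean of n = 2.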

[4] = target: T3, Free fatty acid receptor 1 (Homo sapiens, UniProt O14842); test: Agonist activity at human FFA1 receptor expressed in CHO cells assessed as induction of Ca2+ flux by fluo-8 dye based FLIPR assay; assay type: functional, cell-based
Procedure, shortened: (§2)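 CHO cells stably expressing human GPR40 seeded 24 h before assay, loaded 1 h with Fluo-8 calcium dye, read on FLIPR. Agonist response taken as maximum fluorescence change over baseline; concentration-response curves fitted for EC50. Efficacy expressed relative to GW9508 at 5 μM.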

[5] = Half life in BALB/c mouse liver microsomes at 2 uM by HPLC-MS analysis; assay type: ADME
Procedure, shortened: (§3)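 Pooled liver microsomes from male BALB/c mice at 0.42 mg protein/ml in 100 mM potassium phosphate pH 7.4 with MgCl2, NADPH and a G6P/G6PDH regenerating system. Compound 2 μM (1.6% solvent), 37°C, five time points over 40 min, duplicates. Quenched in acetonitrile, analysed by HPLC-MS/MS. kel from ln(AUC) versus time; T1/2 = 0.693/kel; CLint scaled to incubation volume per mg microsomes.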

[6] = target: T4, Free fatty acid receptor 2 (Homo sapiens, UniProt O15552); test: Agonist activity at human FFA2 receptor expressed in CHO cells assessed as induction of Ca2+ flux by fluo-8 dye based FLIPR assay; assay type: functional, cell-based; procedure, shortened: as §1
T4 sequence (O15552 whole entry): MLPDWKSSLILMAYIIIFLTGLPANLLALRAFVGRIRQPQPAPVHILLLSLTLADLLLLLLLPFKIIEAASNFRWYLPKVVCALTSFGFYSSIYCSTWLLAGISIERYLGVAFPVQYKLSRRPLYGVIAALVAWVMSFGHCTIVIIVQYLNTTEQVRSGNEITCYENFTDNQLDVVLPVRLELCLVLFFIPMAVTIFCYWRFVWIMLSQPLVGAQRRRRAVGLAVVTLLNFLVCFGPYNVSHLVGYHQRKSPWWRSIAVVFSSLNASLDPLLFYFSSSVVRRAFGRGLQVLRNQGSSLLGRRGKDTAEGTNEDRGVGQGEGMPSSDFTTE

[7] = Kinetic aqueous solubility of the compound in PBS buffer […] at pH 7.4 after 2 hrs by UV-Visible spectrophotometric analysis; assay type: physicochemical; conditions: read-out: Kinetic_solubility
Procedure, shortened: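 Equilibrated 2 h at 25°C with shaking, then filtered. Filtrates read by UV-Vis scan against 0–400 μM calibration curves in methanol/PBS.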

[8] = Protein binding in human plasma at 1 uM after 5 hrs by HPLC-MS/MS analysis; assay type: ADME, cell-free; conditions: read-out: PPB (converted)
Procedure, shortened: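 Equilibrium dialysis (12–14 kDa MWCO) of plasma spiked at 1 μM (1% solvent) against PBS pH 7.4, 5 h at 37°C with shaking, quadruplicates. Chambers matrix-matched, precipitated with acetonitrile and analysed by HPLC-MS/MS. Bound % = (1 − buffer/plasma peak area) × 100; recovery checked against undialyzed spiked plasma.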

[9] = Intrinsic clearance in BALB/c mouse liver microsomes at 2 uM up to 40 mins by HPLC-MS analysis; assay type: ADME; procedure, shortened: as §3
[10] = target: T3, Free fatty acid receptor 1; test: Agonist activity at human FFA1 receptor expressed in CHO cells assessed as induction of Ca2+ flux by fluo-8 dye based FLIPR assay relative to GW9508; assay type: functional, cell-based; procedure, shortened: as §2

T3 sequence (O14842 whole entry): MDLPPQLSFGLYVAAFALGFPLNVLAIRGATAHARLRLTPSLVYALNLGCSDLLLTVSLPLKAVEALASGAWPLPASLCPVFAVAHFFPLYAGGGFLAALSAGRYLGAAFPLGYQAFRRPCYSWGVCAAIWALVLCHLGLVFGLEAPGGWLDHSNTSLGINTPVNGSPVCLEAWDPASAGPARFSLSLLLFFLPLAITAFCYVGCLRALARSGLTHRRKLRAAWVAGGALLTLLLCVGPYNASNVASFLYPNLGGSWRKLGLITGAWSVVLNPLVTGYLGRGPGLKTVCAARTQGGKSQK

Structure (SMILES): COc1ccc(CC2CCOC3(CCN(Cc4ccc(COc5ccc(CCC(=O)O)cc5)cc4)CC3)C2)cc1.Cl (stereo unspecified)
- EC50 [1]: > 10 µM
- EC50 [2]: > 10 µM
- Papp A→B at 10 µM [3]: 15.8 ×10⁻⁶ cm/s
- EC50 [4]: 0.28 µM
- half-life at 2 µM [5]: 11.8 min
- EC50 [6]: > 10 µM
- solubility kinetic at 2 h [7]: 42 µM
- fraction unbound at 5 h, 1 µM [8]: 0.007
- CLint at 40 min, 2 µM [9]: 141 µL/min/mg
- Emax [10]: 100%

Structure (SMILES): O=C(O)CCc1ccc(OCc2ccc(CN3CCC4(CC3)CC(Cc3ccc(C(F)(F)F)cc3)CCO4)cc2)cc1 (stereo unspecified)
- EC50 [4]: 1.27 µM
- Emax [10]: 74%

Structure (SMILES): O=C(O)CCc1ccc(OCc2ccc(CN3CCC4(CC3)CC(Cc3ccccc3F)CCO4)cc2)cc1 (stereo unspecified)
- EC50 [4]: 0.81 µM
- Emax [10]: 95%

Structure (SMILES): O=C(O)CCc1ccc(OCc2ccc(CN3CCC4(CC3)CC(OCC3CC3)CCO4)cc2)cc1 (stereo unspecified)
- EC50 [4]: > 20 µM

Structure (SMILES): CCOC1CCOC2(CCN(Cc3ccc(COc4ccc(CCC(=O)O)cc4)cc3)CC2)C1 (stereo unspecified)
- EC50 [4]: > 20 µM

Structure (SMILES): COC1CCOC2(CCN(Cc3ccc(COc4ccc(CCC(=O)O)cc4)cc3)CC2)C1 (stereo unspecified)
- EC50 [4]: > 20 µM

Structure (SMILES): Cl.O=C(O)CCc1ccc(OCc2ccc(CN3CCC4(CC3)CC(Cc3ccccc3)CCO4)cc2)cc1 (stereo unspecified)
- EC50 [1]: > 10 µM
- EC50 [2]: > 10 µM
- Papp A→B at 10 µM [3]: 12 ×10⁻⁶ cm/s
- EC50 [4]: 0.055 µM
- half-life at 2 µM [5]: 8.5 min
- EC50 [6]: > 10 µM
- solubility kinetic at 2 h [7]: 151 µM
- fraction unbound at 5 h, 1 µM [8]: 0.012
- CLint at 40 min, 2 µM [9]: 196 µL/min/mg
- Emax [10]: 93%

Structure (SMILES): CC1CCOC2(CCN(Cc3ccc(COc4ccc(CCC(=O)O)cc4)cc3)CC2)C1 (stereo unspecified)
- EC50 [4]: > 20 µM

Structure (SMILES): C[C@]12CC[C@H]3[C@@H](CCC4=CC(=O)CC[C@@]43C)[C@@H]1CC[C@@H]2O [TESTOSTERONE]
- Papp A→B at 10 µM [3]: 13.6 ×10⁻⁶ cm/s

Structure (SMILES): O=C(O)CCc1ccc(OCc2ccc(CN3CCC4(CC3)CC(Cc3cccc(F)c3)CCO4)cc2)cc1 (stereo unspecified)
- EC50 [4]: > 20 µM

Structure (SMILES): O=C(O)CCc1ccc(OCc2ccc(CN3CCC4(CCCCO4)CC3)cc2)cc1
- EC50 [4]: > 20 µM
